Experimental data gathered from unrelated publications.
Protocols differ between the studies behind these lines.
Target: Inhibitor of nuclear factor kappa-B kinase subunit beta (IKBKB, Homo sapiens, UniProt O14920)
Sequence (O14920 1-756, as in one of the studies): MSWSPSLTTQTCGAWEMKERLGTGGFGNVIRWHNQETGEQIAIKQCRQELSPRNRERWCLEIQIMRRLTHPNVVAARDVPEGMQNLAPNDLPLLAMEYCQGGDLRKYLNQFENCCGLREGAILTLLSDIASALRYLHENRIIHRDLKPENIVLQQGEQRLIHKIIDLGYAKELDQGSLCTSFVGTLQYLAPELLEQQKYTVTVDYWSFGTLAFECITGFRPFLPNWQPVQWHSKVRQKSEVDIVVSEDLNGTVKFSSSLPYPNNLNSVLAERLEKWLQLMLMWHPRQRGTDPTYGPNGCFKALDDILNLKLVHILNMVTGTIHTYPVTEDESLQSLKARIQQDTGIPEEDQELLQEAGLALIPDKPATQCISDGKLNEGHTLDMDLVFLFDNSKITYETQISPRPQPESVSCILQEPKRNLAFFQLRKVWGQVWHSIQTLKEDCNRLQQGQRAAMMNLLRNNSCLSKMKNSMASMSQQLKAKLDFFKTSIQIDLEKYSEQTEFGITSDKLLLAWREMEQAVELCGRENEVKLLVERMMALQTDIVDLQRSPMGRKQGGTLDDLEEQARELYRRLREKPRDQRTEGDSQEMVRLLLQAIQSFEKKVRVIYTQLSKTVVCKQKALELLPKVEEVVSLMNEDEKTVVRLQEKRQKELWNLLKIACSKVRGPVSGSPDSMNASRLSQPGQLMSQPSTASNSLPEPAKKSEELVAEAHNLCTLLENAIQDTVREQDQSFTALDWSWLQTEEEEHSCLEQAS

With `Cc1nn(C)cc1-c1nc2c(N3CCN(Cc4ccc(Cl)cc4)CC3)c(Cl)cnc2[nH]1` the remaining binding was 100% (binding, competition with immobilised ligand; 1 µM).
`COc1ncccc1-c1cnn2ccc(N3CCN(C(=O)OC(C)C)CC3)nc12` gave a remaining binding of 61% (binding, competition with immobilised ligand; 1 µM).
The remaining binding of `Cn1cncc1[C@](O)(COc1ccc(C#N)cc1-c1ccc(OC(F)(F)F)cc1)c1ccc(C#N)cc1` is reported as 87% (cell-free assay, competition with immobilised ligand; 1 µM).
`C#Cc1n[nH]c2c(-c3cn([C@@H](C)c4ccccc4)c(=O)[nH]c3=O)cc(F)cc12` gave an inhibition of -2.2% (enzyme activity, inhibitor; 0.1 µM).
The remaining activity of `CC(C)(C)c1cc(C=C(C#N)C#N)cc(Br)c1O` is reported as 95.7% (enzyme activity, inhibitor; 0.5 µM).
For `N#CC1(c2ccccn2)CCN(Cc2cc(C(=O)O)c(=O)n3ccccc23)CC1`, the remaining binding was 100% (cell-free assay, competition with immobilised ligand; 1 µM).
For `Cn1cc(-c2cc(F)cc(N3CCn4c(cc5c4CCCC5)C3=O)c2CO)cc(Nc2ccc(N3CCN(C4COC4)CC3)cn2)c1=O`, the inhibition was 5% (enzyme activity, inhibitor; 0.1 µM).
With `C#Cc1n[nH]c2c(-c3cn([C@@H](C)c4ccccn4)c(=O)[nH]c3=O)cc(F)cc12` the inhibition was 0.8% (enzyme activity, inhibitor; 0.1 µM).
`Nc1ncc(-c2nc(N3CCOCC3)nc(N3CCOCC3)n2)c(C(F)F)n1` has a remaining binding of 77% (binding, competition with immobilised ligand; 10 µM).
The remaining activity of `O=c1[nH]c2ccccc2n1C1CCN(Cc2ccc(-c3[nH]c4cc5ncnc5cc4nc3-c3ccccc3)cc2)CC1` is reported as 101% (enzyme activity; 0.5 µM).
